Screening data: PubChem BioAssay, several laboratories
MT stabilize HCS: stabilizes microtubules in HeLa cells | HeLa tubulin immunostaining HCS, 24 h; share of cells brighter than vehicle mean+2SD | AID 2205 | 200,000 compounds, 0.83% hits | % tubulin-high responders, % at 10 µM;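 active = plate Z-score above 3 for both tubulin-high and condensed-nucleus cell shares, with cell loss under 80%, at 10 µM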;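 also: anti alpha tubulin signal scored within the nucleus-defined area of each cell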
BaF3 tox: reduces parental Ba/F3 cell viability, JAK2V617F counter-screen | CellTiter-Glo ATP luminescence | inhibition, % at 5.6 µM | 220,000 compounds, 1.1% hits | AID 1486;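 active = inhibition above a per-campaign cutoff, the mean inhibition of all tested compounds plus 3 SD, cut at about 27% in these data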;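 also: 0% = DMSO wells and 100% = JAK Inhibitor I control wells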
bCat nuc transl: modulators of beta-catenin nuclear translocation; HeLa beta-catenin nuclear translocation, immunofluorescence imaging; nuclear translocation activity, % at 5 µM; 190,000 compounds, 0.3% hits;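 active = nuclear translocation activity above 50% at 5 µM, with a well cell count of 50 or more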;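 also: per-cell ratio of nuclear to cytoplasmic median beta-catenin stain intensity; plate controls were DMSO negative control for no effect and GSK-3 inhibitor IX positive control for full effect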
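Assay system: human HeLa cells, native beta-catenin; doses: 5 µM primary, 0.02–20 µM confirmation; incubation: compound treatment 24 h, 37°C, 5% CO2; technique: fluorescence imaging of beta-catenin antibody stain plus DAPI; measure: % activation, nuclear-to-cytoplasmic median beta-catenin signal ratio per cell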
Ba/F3 V617F tox: loss of viability in JAK2V617F-driven Ba/F3 cells. Ba/F3 EpoR-JAK2V617F viability, ATP luminescence. AID 1446. 220,000 compounds, 1.1% hits. inhibition, % at 5.6 µM;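 active = inhibition above the campaign mean plus 3 SD over all tested compounds, cut at about 24% in these data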;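 also: cytokine-independent growth of Ba/F3 cells driven by EpoR plus mutant JAK2; 0% = DMSO-treated cells and 100% = JAK inhibitor I control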
APP transl inh: APP translation inhibition | SH-SY5Y APP 5'UTR-luciferase reporter, luminescence | inhibition, % at 2 µM | 190,000 compounds, 0.82% hits | AID 1285;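 active = inhibition above a set limit, derived from the sample mean plus 3 SD, cut at about 45% in these data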
L major viab: inhibitors of Leishmania major promastigote growth. Leishmania major promastigotes, resazurin fluorescence viability. inhibition, % at 10 µM. 200,000 compounds, 9% hits. AID 1063; in the data active = inhibition above about 50%;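 also: promastigotes grown with compound for 44 hours at 28 °C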
BaF3 tox 2: reduces parental Ba/F3 viability, JAK2V617F counter-screen; shares compounds with Ba/F3 V617F tox; CellTiter-Glo luminescence; cells kept alive by added IL-3; inhibition, % at 5.6 µM; 580 compounds, 31% hits; AID 1520;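 active = cell growth inhibition above the hit limit set in the earlier mutant JAK2 cell screen, cut at about 27% in these data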;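 also: plate controls were DMSO-treated cells for no effect and JAK Inhibitor I control wells for full effect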
JAK2V617F confrm: confirmation: loss of viability in JAK2V617F-dependent Ba/F3 cells | shares compounds with Ba/F3 V617F tox | Ba/F3 EpoR-JAK2V617F viability, CellTiter-Glo luminescence | inhibition, % at 5.6 µM | 580 compounds, 66% hits;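 active = mean inhibition above the hit cutoff derived in the earlier primary screen, cut at about 25% in these data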;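 also: 0% = DMSO-treated cells and 100% = JAK inhibitor I control wells; higher means lower luminescence from reduced cell ATP and viability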
* = called active by the depositor; / = no result shown. Only some compounds are listed: those with a hit (about 9.6% of all), similar ones and a draw of the others.

SMILES	MT stabilize HCS	BaF3 tox	bCat nuc transl	Ba/F3 V617F tox	APP transl inh	L major viab	BaF3 tox 2	JAK2V617F confrm
O=[N+]([O-])c1cccc(S(=O)(=O)[N-]c2nc3ccccc3nc2-n2cc[n+](Cc3ccccc3)c2)c1	/	1	1	-3	/	/	/	/
C=CCn1c(SCC(=O)Nc2cccnc2Cl)nnc1-c1ccc(C(C)(C)C)cc1	4	7	-1	4	-8	5	/	/
Cc1cc(C)cc(OCC(=O)O/N=C(\N)c2cccnc2)c1	/	4	0	35*	/	/	-2	-3
CCN(CC)c1ccc(/C=N/Nc2nc3ccccc3[nH]2)cc1	5	-2	0	50*	12	100*	5	64*
COc1cc2c(cc1NC(=O)CSc1ccccc1)oc1ccccc12	3	2	0	-3	-13	5	/	/
CCOC(=O)C(NC(=O)CC)(Nc1nc2c(s1)CCCC2)C(F)(F)F (configuration not stated)	2	6	-2	-2	3	7	/	/
CC(C)Oc1ccc(C(=O)NC(Cc2c[nH]c3ccccc23)C(=O)NN)cc1 (configuration not stated)	/	0	-1	-4	/	/	/	/
Clc1ccc(-n2nnnc2Sc2ncnc3sccc23)cc1	4	1	/	26*	92*	25	1	88*
CCN(CC)S(=O)(=O)c1cccc(C(=O)N[C@H](C(=O)Nc2nc3ccc(F)cc3s2)C(C)C)c1	4	1	-3	66*	-17	16	-1	13
COc1cc(CNc2ccc(N3CCOCC3)c(C(=O)O)c2)ccc1OCC(N)=O	4	3	/	-2	12	-7	/	/
O=C(N/N=C/c1ccccc1Cl)c1[nH]c2ccc(Br)cc2c1-c1ccccc1	7	21	94*	47*	96*	10	88*	100*
CC(=O)NC(NC(C)=O)c1cccc(OCc2ccccc2)c1	7	2	-2	0	-5	1	/	/
CCOC(=O)Nc1ccc2c(c1)N(C(=O)CCN1CCOCC1)c1ccccc1S2=O (configuration not stated)	3	4	2	41*	13	32	-2	23
COc1ccc(C2C3C(C)=NN=C3CC(C)(O)C2C(C)=O)cc1 (configuration not stated)	2	8	-1	2	-13	-3	/	/
COc1ccc2ncc(S(=O)(=O)c3ccccc3)c(N3CCC4(CC3)OCCO4)c2c1	2	4	3	-3	1	6	/	/
COC(=O)Nc1ccc(S(=O)(=O)N2CCCCC2C(=O)O)cc1 (configuration not stated)	3	5	-3	-3	3	1	/	/
CC(=O)C1=C(c2ccc(Br)cc2)C(=O)c2ccccc2C1=O	4	0	2	26*	68*	100*	105*	98*
Cc1cccc(-n2ncc3c(NCc4ccccc4)ncnc32)c1	6	15	-1	4	-48	-5	/	/
CCC(=O)N1CCN(c2ccc(NC(=O)c3ccc([N+](=O)[O-])o3)cc2)CC1	5	-14	8	34*	48*	100*	45*	95*
Cc1ccc(C=Nc2ccccc2C(N)=O)cc1	31*	22	/	42*	17	2	37*	78*
CC1CN(C(=O)/C=C/c2ccccc2[N+](=O)[O-])CC(C)O1 (configuration not stated)	2	3	1	-2	-13	-3	/	/
CC(=O)NS(=O)(=O)c1ccc(NC(=O)C(Sc2ccccc2)c2ccccc2)cc1 (configuration not stated)	2	2	0	-4	-18	-12	/	/
O=C(NCCNc1ccc([N+](=O)[O-])cc1C(F)(F)F)c1ccccc1F	1	8	-1	0	3	42	/	/
Cc1cc(SCC(=O)N/N=C/c2ccc(O)c(O)c2)c(C)cc1Br	2	11	-4	44*	25	72*	5	85*
Cc1cc(NC(=O)c2sccc2C)n(-c2nc3ccccc3[nH]2)n1	5	3	0	84*	8	31	-5	-4
COc1cccc(/C=N/Nc2ncnc3scc(-c4ccccc4)c23)c1O	8	26	-5	41*	89*	100*	92*	98*
O=C(CNCc1ccccn1)N1CCc2ccccc2C1	/	0	-1	-3	/	/	/	/
O=[N+]([O-])c1cnn(-c2nc(-c3ccccc3)cc(C(F)(F)F)n2)c1	1	7	6	0	-5	-7	/	/
COc1cccc(C(=O)Oc2cc3c4c(c2)C(C)=CC(C)(C)N4C(=O)C3=O)c1	1	3	/	6	-4	3	/	/
